MrgX1 antagonist = antagonists of human MrgX1 receptor; Q96LB2; MRGX1-HEK293 calcium flux, Fluo-4, BAM8-22 antagonism; stronger effect = lower value; B-score at 10 µM; actives 1.3% (n = 310,000);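 active = calcium-response B-score plate-corrected more than 3 library SD below zero, starting fluorescence within 5 deviations, no agonist response on first addition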;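 also: peak minus trough fluorescence over baseline after final BAM8-22 challenge near maximal dose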
Target sequence (Q96LB2 whole entry, looked up): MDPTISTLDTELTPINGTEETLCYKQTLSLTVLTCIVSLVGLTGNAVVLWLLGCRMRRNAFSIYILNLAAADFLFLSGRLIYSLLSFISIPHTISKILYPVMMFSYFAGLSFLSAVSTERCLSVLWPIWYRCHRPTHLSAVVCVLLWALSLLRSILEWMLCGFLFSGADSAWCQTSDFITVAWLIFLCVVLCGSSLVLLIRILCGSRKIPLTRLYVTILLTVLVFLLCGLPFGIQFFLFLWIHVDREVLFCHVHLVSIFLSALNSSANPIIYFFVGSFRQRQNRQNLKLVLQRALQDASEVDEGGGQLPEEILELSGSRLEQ
MrgX1 agonist = agonists of human MrgX1 receptor; Q96LB2; AID 588627; B-score at 10 µM; actives 0.44% (n = 310,000); MrgX1-HEK293 cells, Fluo-4 calcium fluorescence, agonist mode; stronger effect = higher value;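 active = calcium response B-score plate-corrected fluorescence ratio at least 3 library SD, with starting fluorescence B-score inside 5 SD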
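Material: HEK293 cells stably expressing human MrgX1 receptor | Quantity: 15,000 cells per well | Times: Cells plated overnight, dye loaded 0.5 h 37 °C, 0.5 h room temperature | Measured by: Kinetic Fluo-4 NW fluorescence of intracellular calcium | Control set: Positive and negative controls per plate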
RGS4 pot = potentiators or activators of RGS4. B-score at 10 µM. AID 463111. actives 0.92% (n = 310,000). HEK293 M3R/inducible RGS4, carbachol calcium flux Fluo4; stronger effect = lower value;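 active = B-score of the integrated calcium signal more than 4 SD below the library mean, with starting fluorescence not abnormally high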;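 also: negative B-score means reduced calcium response which marks RGS4 activation or potentiation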
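Test system: HEK293 cells with stable M3R and inducible RGS4; also added: carbachol at ECmax as muscarinic agonist stimulus; schedule: dye loading 30 min 37 °C, buffer rest 30 min RT; technique: kinetic calcium fluorescence imaging with Fluo4-AM dye, 2 µM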
RGS4 inh = inhibitors of human RGS4 | AID 463165 | HEK293 M3R/RGS4 inducible, Fluo-4 calcium flux; stronger effect = higher value; triggered by carbachol at its EC20 | P49798 | actives 0.45% (n = 310,000) | B-score at 10 µM;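 active = B-score, a plate-corrected calcium signal, over three deviations above library mean, with baseline fluorescence within five deviations of library mean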;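 also: RGS4 expression induced by doxycycline in cells with stable M3 receptor; B-score is computed from the integrated fluorescence ratio over baseline after carbachol; higher B-score means a larger calcium signal and so more RGS4 inhibition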
Target sequence (P49798 whole entry, looked up): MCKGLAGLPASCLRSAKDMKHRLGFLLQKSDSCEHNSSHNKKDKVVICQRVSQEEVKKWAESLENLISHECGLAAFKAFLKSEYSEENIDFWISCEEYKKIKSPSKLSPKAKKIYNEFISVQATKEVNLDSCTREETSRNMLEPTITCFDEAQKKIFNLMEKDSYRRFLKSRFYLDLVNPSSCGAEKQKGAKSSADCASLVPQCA
MrgX1 PAM = human MrgX1 positive allosteric modulation, primary screen; Q96LB2; MrgX1-HEK293, Fluo-4 calcium flux, FDSS; stronger effect = higher value; B-score at 10 µM; actives 0.63% (n = 310,000); AID 588675;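 active = plate-corrected calcium response at least 3 library SD above typical, normal starting fluorescence, not activating the receptor alone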;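 also: compound read alongside a low EC10 to EC30 dose of BAM8-22 agonist; peak minus trough fluorescence over baseline measured at the second addition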
MrgX1 antag conf = human MrgX1 receptor antagonism, re-confirmation screen; actives 19% (n = 2,300); AID 602420; MrgX1-HEK293, BAM8-22 calcium flux, Fluo-4; stronger effect = lower value; remaining BAM8-22 calcium response % of control (stronger effect = lower value), % at 10 µM; shares compounds with MrgX1 antagonist;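 active = remaining agonist calcium response no higher than 100% minus 3 SD of agonist-only control wells, with starting fluorescence near control levels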;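 also: agonist BAM8-22 given at a near maximal EC90 to ECmax level; peak minus minimum fluorescence divided by baseline after agonist addition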
HEK293 Ca flux = MrgX1 antagonist counter-screen hit in parental HEK293 cells; Fluo-4 calcium fluorescence, FDSS; fluorescence ratio F(max-min)/F0 at 10 µM; AID 624111; shares compounds with MrgX1 antagonist; actives 2% (n = 4,000);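 active = duplicate-averaged calcium fluorescence ratio at least three times the standard deviation of buffer wells, a nonspecific response in parental cells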
HEK293 Ca counter = MrgX1 allosteric activator counter-screen hit in parental HEK293 cells | parental HEK293 calcium flux, Fluo-4 fluorescence ratio; stronger effect = higher value | shares compounds with MrgX1 antagonist | fluorescence ratio F(max-min)/F0 at 10 µM | actives 0.4% (n = 4,000);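 active = calcium fluorescence ratio, averaged over duplicates, at least 3 SD of the buffer-well ratio, meaning a nonspecific response in receptor-free cells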;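 also: untransfected parental HEK293 lacking MrgX1 used as counterscreen for MrgX1 allosteric activators; fluorescence change taken during the second addition on a kinetic imager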
HEK293 Ca cntr2 = MrgX1 activator counter-screen hit in parental HEK293 cells; shares compounds with MrgX1 antagonist; Fluo-4 calcium fluorescence (FDSS); stronger effect = higher value; fluorescence ratio F(max-min)/F0 at 10 µM; actives 8.7% (n = 4,000);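 active = calcium fluorescence ratio at least three times the spread of buffer wells, meaning a non-specific response in parental cells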
Hits are given with their value; . = inactive; / = no result given. Rows were chosen to be rich in hits. Some 3.5% of all compounds tested hit in one or more screens of this group.

SMILES | MrgX1 antagonist | MrgX1 agonist | RGS4 pot | RGS4 inh | MrgX1 PAM | MrgX1 antag conf | HEK293 Ca flux | HEK293 Ca counter | HEK293 Ca cntr2
O=C1CCC(=O)N1CN(C(=O)c1ccco1)c1ccccc1 | -6.58 | . | . | . | . | . | . | . | .
CC1CC(C)CN(CCCNC(=O)Cn2ncc3c(=O)oc4ccccc4c32)C1 (stereo not drawn) | . | . | . | . | . | / | / | / | /
CCOC(=O)C1CCCN(C(=O)CSCc2ccccc2)C1 (stereo not drawn) | -8.9 | . | . | . | . | . | . | . | .
Cc1ccc2c(c1)nnn2C1CCN(S(=O)(=O)c2ccc(C(=O)N(C)C)cc2)CC1 | -7 | . | . | . | . | . | . | . | .
O=C(Cn1cnc2nc3n(c2c1=O)CCC3)NCc1ccccc1 | . | . | . | . | . | / | / | / | /
COC(=O)[C@@H]1C[C@@]2(Br)c3ccccc3N(S(=O)(=O)c3ccccc3)[C@H]2N1C(=O)OC | -6 | . | . | . | . | . | . | . | 61
Cc1ccc(NC(=O)Cc2ccc(-c3ccccc3)cc2)nc1 | -8.1 | . | . | . | . | . | . | . | .
CCc1nnc(NC(=O)CSc2nnc(C)c(=O)n2N)s1 | . | . | . | . | . | / | / | / | /
CC(C)OC(=O)CSc1nc(-c2ccc(F)cc2)nc2ccc(F)cc12 | -10 | . | . | . | . | . | . | . | .
Cc1cc(C)c2cc3c(ccn3C3OC[C@H](O)[C@H](O)[C@H]3O)cc2n1 (stereo partly drawn) | -6.36 | . | . | . | . | . | . | . | .
Cc1c(C(=O)N/N=C/c2ccoc2)cccc1[N+](=O)[O-] | . | . | . | . | . | / | / | / | /
Cc1ccc(NS(=O)(=O)c2c(C)nc3sccn3c2=O)cc1C | . | . | . | . | . | / | / | / | /
Cc1nc2sc(C(c3ccco3)N3CCC(C)CC3)c(O)n2n1 (stereo not drawn) | -5.2 | . | . | . | . | . | . | . | .
N#CC1=C(N)Oc2cc3c(cc2C1c1ccc(Cl)cc1)OCO3 (stereo not drawn) | -7.9 | . | . | . | . | . | . | . | .
COc1ccccc1NC(=O)c1[nH]c(C)c(C(C)=O)c1C | . | . | / | / | . | / | / | / | /
CCOc1ccc(/C=C/C(=O)NCc2ccccc2)cc1 | . | . | . | . | . | / | / | / | /
C=CCc1c(C)nc(SCC(=C)C)[nH]c1=O | . | . | . | . | . | / | / | / | /
Cc1cccc(Cc2ncc(C(F)(F)F)cc2Cl)c1 | . | . | . | . | . | / | / | / | /
Cc1c2ccccc2nc2c(F)c(NC(C)C)c(F)c(F)c12 | . | . | . | . | . | / | / | / | /
Cc1ccccc1C(=O)Oc1cc(N)n(S(C)(=O)=O)n1 | . | . | . | . | . | / | / | / | /
Cc1noc(C)c1C(=O)NCCCN1CCCC1=O | -4.9 | . | . | . | . | 81% | . | . | .
Cc1ccc(N=Nc2c(N)n[nH]c2N)cc1 | . | . | . | . | . | / | / | / | /
CC(=O)NCCc1c[nH]c2ccc(O)cc12 | -5.1 | . | . | . | . | . | . | . | .
CCOC(=O)COc1c(/C=N\O)cc(Cl)cc1OC | . | . | . | . | . | / | / | / | /
COC(=O)N/N=C/c1cc(Br)ccc1O | . | . | . | . | . | / | / | / | /
SMILES | MrgX1 antagonist | MrgX1 agonist | RGS4 pot | RGS4 inh | MrgX1 PAM | MrgX1 antag conf | HEK293 Ca flux | HEK293 Ca counter | HEK293 Ca cntr2
Cc1ccc(CNC(=O)CN(c2ccc(Cl)cc2)S(C)(=O)=O)cc1 | . | . | . | . | . | / | / | / | /
CCCCC(=O)NC1=C(C(=O)OC)SCC1 | -4.9 | . | . | . | . | . | . | . | .
Cn1c(=O)cc(OCC(=O)NCc2cccs2)c2ccccc21 | -7.1 | . | . | . | . | . | . | . | .
CCn1nnnc1SCC(=O)c1cccc(OC)c1 | . | . | . | . | . | / | / | / | /
CC(NC(=O)CSc1nnc(-c2cccnc2)n1N)c1ccccc1 (stereo not drawn) | -4.6 | . | . | . | . | . | . | . | .
CCOC(=O)Nc1ccc2c(c1)N(C(=O)CCN1CCN(C)CC1)c1ccccc1S2 | . | . | . | . | . | / | / | / | /
CCOC(=O)c1c(C)[nH]c(C(=O)N2CCCC(C(=O)c3cccc(OC)c3)C2)c1C (stereo not drawn) | . | . | . | . | . | / | / | / | /
O=C(NC1(C(F)(F)F)C(=O)Nc2c1c(=O)[nH]c(=O)n2Cc1ccccc1)c1ccc(Cl)cc1 (stereo not drawn) | . | . | . | . | . | / | / | / | /
CC(C)(C)N1CC(C(=O)Nc2ccc(S(N)(=O)=O)cc2)CC1=O (stereo not drawn) | -4.9 | . | . | . | . | . | . | . | .
O=C(CSc1nc2ccccc2[nH]1)c1c[nH]c2ccccc12 | -5.7 | . | . | . | . | . | . | . | .
CCN1c2ccccc2-c2nc3ccccc3n2C1c1cccs1 (stereo not drawn) | -6.1 | . | . | . | . | . | . | . | .
CCCOC(=O)c1ccc(NC(=O)C(CC)CC)cc1 | -6.4 | . | . | . | . | . | . | . | .
CCOc1ccc(NS(=O)(=O)c2ccc(C(=O)NCC3(N(C)C)CCCCC3)cc2)cc1 | . | . | . | . | . | / | / | / | /
CC(=O)N1c2ccc(S(=O)(=O)N3CCCCC3)cc2CC1C(=O)NCc1ccccc1C (stereo not drawn) | . | . | . | . | . | / | / | / | /
COc1ccc2c(c1)CC/C2=N\NC(=O)c1ccccc1 | -18 | . | . | . | . | . | . | . | .
CCOC(=O)Nc1ccc(C(=O)/C=C/c2ccccc2)cc1 | . | . | . | . | . | / | / | / | /
O=C(CSc1nccn1Cc1ccccc1)NCc1ccccc1 | . | . | . | . | . | / | / | / | /
Cc1ncoc1C(=O)N1CCCC(C(=O)c2cccc(OC(C)C)c2)C1 (stereo not drawn) | -6.1 | . | . | . | . | . | . | . | .
O=C(CCSc1ccccc1)NC1CCCCCC1 | . | . | . | . | . | / | / | / | /
CC(C)c1[nH]nc2c1C(c1cccnc1)C(C#N)=C(N)O2 (stereo not drawn) | . | . | . | . | . | / | / | / | /
CC1CCCN(C(=O)COC(=O)c2cccc(NS(=O)(=O)c3ccccc3)c2)C1 (stereo not drawn) | . | . | . | . | . | / | / | / | /
Cc1ccc(C)c(NS(=O)(=O)c2ccc3[nH]c(=O)oc3c2)c1 | -5.3 | . | . | . | . | . | . | . | .
COc1ccc(NC(=O)CSc2nnc(CN3CCOCC3)n2C)cc1Cl | -7.1 | . | . | . | . | . | . | . | .
CN(Cc1ccccc1F)C(=O)CN1c2cccc3cccc(c23)S1(=O)=O | . | . | . | . | . | / | / | / | /

From PubChem
